Reference: ChEMBL document CHEMBL1134686, “Design, synthesis, SAR, and biological evaluation of highly potent benzimidazole-spaced phosphono-alpha-amino acid competitive NMDA antagonists of the AP-6 type” (J Med Chem, 2001)

What was measured:
Mus musculus = experiment: Functional NMDA antagonist activity was confirmed in vivo in mice (intraperitoneally) using an NMDA-induced lethality assay
Glutamate NMDA receptor [1] = experiment: Displacement of [3H]CPP from rat synaptic membrane glutamate NMDA receptor
Glutamate NMDA receptor [2] = experiment: Affinity for the NMDA receptor site was assessed by its ability to displace [3H]TCP from its binding site in rat brain; format: tissue-based
Summary of the method: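 Rat whole-brain crude synaptic membranes, resuspended in ice-cold 5.0 mM Tris HCl pH 7.4. Triplicate incubation 1 h at 25 °C with 2.5 nM [³H]TCP, 3 µM L-glutamate and 1 µM glycine. Nonspecific binding defined with 100 µM MK-801. Filtration on PEI-presoaked glass fiber filters, then scintillation counting. IC50 with 95% confidence limits from 5-10 concentrations.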

Rattus norvegicus [3] = species on record: Rattus norvegicus; experiment: Effect on the volume of infarcted brain tissue in rat; format: functional
Summary of the method: (§1)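 Male Fisher-344 rats under isoflurane, with permanent occlusion of the distal MCA plus the ipsilateral common carotid; body temperature held at 37 °C. Single iv tail-vein bolus of 3 mg/kg in 0.9% NaCl, given 5 min post-occlusion. At 24 h, cresyl violet-stained forebrain sections were taken at 400 µm intervals. Infarct volume by image analysis, mean ± SE, n=27-28 per group.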

Rattus norvegicus [4] = species on record: Rattus norvegicus; experiment: Effect on the decrease in volume of infarcted brain tissue in rat; format: functional; summary of the method: as §1
[5] = biological target: T1, Glutamate NMDA receptor (Rattus norvegicus) (UniProt P35439+Q00959+Q00960+Q00961+Q62645+Q8VHN2+Q9R1M7); experiment: Affinity for the NMDA receptor site was assessed by its ability to displace [3H]TCP from its binding site in rat brain at a concentration of 100 uM; format: tissue-based
[6] = biological target: T1, Glutamate NMDA receptor (Rattus norvegicus); experiment: Affinity for the NMDA receptor site was assessed by the ability to displace [3H]CPP from its binding site in rat synaptic membranes at a concentration of 100 uM; format: cell membranes
Summary of the method: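 Rat whole-brain crude synaptic membranes (Triton X-100 treated, frozen), in 50 mM Tris HCl pH 7.6, 0.2-0.5 mg protein. Triplicate incubation 15 min at 23 °C with 8 nM [³H]CPP. Nonspecific binding defined with 1.0 mM NMDA. Bound ligand separated by centrifugation at 48000g, then scintillation counting. Percent inhibition reported at 100 µM.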

[7] = Mus musculus, ip, read-out: ED50

| inhibition [5] | inhibition [6] | SMILES | ED50 (Mus musculus; [7]) | IC50 (Glutamate NMDA receptor [1]) | further results |
| --- | --- | --- | --- | --- | --- |
|  |  | O=C(O)C1CN(CCCP(=O)(O)O)CCN1 (stereo not given) | 1 mg/kg |  |  |
|  |  | NC(Cc1nc2cc(Br)ccc2n1CP(=O)(O)O)C(=O)OCc1ccccc1 (stereo not given) | 0.47 mg/kg | 56 nM | IC50 (Glutamate NMDA receptor [2]): 15500 nM |
|  |  | N[C@H](Cc1nc2cc(Cl)ccc2n1CP(=O)(O)O)C(=O)O | 0.13 mg/kg | 7.1 nM | Volume (Rattus norvegicus [3]): 51.3 mm**3; Decrease (Rattus norvegicus [4]): 45%; IC50 (Glutamate NMDA receptor [2]): 720 nM |
| 40% |  | NC(Cc1nc2cc(C(F)(F)F)ccc2n1CP(=O)(O)O)C(=O)O (stereo not given) |  | 750 nM |  |
|  |  | NC(Cc1nc2cc(Cl)ccc2n1CP(=O)(O)O)C(=O)OCc1ccccc1 (stereo not given) |  | 150 nM | IC50 (Glutamate NMDA receptor [2]): 46500 nM |
|  |  | NC(Cc1nc2cc(Cl)c(Cl)cc2n1CP(=O)(O)O)C(=O)O (single isomer, unassigned; (+)) |  | 1000 nM |  |
|  |  | NC(Cc1nc2cc(Cl)c(Cl)cc2n1CP(=O)(O)O)C(=O)O (single isomer, unassigned; (-)) | 2.58 mg/kg | 18 nM |  |
|  |  | NC(Cc1nc2ccc(Cl)cc2n1CP(=O)(O)O)C(=O)O (single isomer, unassigned; (-)) | 2.56 mg/kg | 22 nM | IC50 (Glutamate NMDA receptor [2]): 13600 nM |
|  |  | NC(Cc1nc2ccccc2n1CP(=O)(O)O)C(=O)O (single isomer, unassigned; (-)) |  | 77 nM | IC50 (Glutamate NMDA receptor [2]): 11100 nM; ED50 (Mus musculus): 2.04 mg/kg |
|  |  | NC(CCc1nc2ccccc2n1CP(=O)(O)O)C(=O)O (single isomer, unassigned; (-)) |  | 6800 nM |  |
| 0% | 61% | CCOC(=O)C(N)Cc1nc2ccccc2n1CP(=O)(O)O (single isomer, unassigned; (-)) |  |  |  |
| 88.5% | 99.7% | Cc1cc2nc(CC(N)C(=O)O)n(CP(=O)(O)O)c2cc1C (single isomer, unassigned; (-)) |  |  |  |
|  | 81% | NC(Cc1nc2c(Cl)cccc2n1CP(=O)(O)O)C(=O)O (single isomer, unassigned; (-)) |  |  |  |
| 28.1% | 73% | NC(Cc1nc2cccc(Cl)c2n1CP(=O)(O)O)C(=O)O (single isomer, unassigned; (-)) |  |  |  |
| 9.5% | 30% | NC(Cc1nc2ccccc2n1CC(=O)O)C(=O)O (single isomer, unassigned; (-)) |  |  |  |
| 9.5% | 39% | NC(Cc1nc2ccccc2n1CCP(=O)(O)O)C(=O)O (single isomer, unassigned; (-)) |  |  |  |
|  |  | NC(Cc1nc2ccccc2n1CP(=O)(O)O)C(=O)O (stereo in doubt; 8) [listing 1 of 2 here] |  |  | ED50 (Mus musculus): 7.91 mg/kg |
|  |  | NC(CCc1nc2ccccc2n1CP(=O)(O)O)C(=O)O (stereo in doubt; 10) |  | 5200 nM |  |
|  |  | NC(CCCCCP(=O)(O)O)C(=O)O (stereo not given) [AP-7] | 37.6 mg/kg |  |  |
|  |  | O=C(O)[C@@H]1C[C@H](CP(=O)(O)O)CCN1 [SELFOTEL] | 0.6 mg/kg |  |  |

| SMILES | inhibition [5] | inhibition [6] | ED50 (Mus musculus; [7]) | IC50 (Glutamate NMDA receptor [1]) | further results |
| --- | --- | --- | --- | --- | --- |
| NC(Cc1nc2ccccc2n1CP(=O)(O)O)C(=O)O (stereo in doubt; 8) [listing 2 of 2 here] | 29.1% | 30% |  |  |  |
